Experiment [1] concerns S. typhimurium SL1344. The experiment is described as follows: MIC, S. typhimurium SL1344. It is filed as cell-based.
Experiment [2] deals with P. aeruginosa T15464 (MDR). The experiment is described as follows: MIC, P. aeruginosa T15464. It is filed as cell-based.
The subject of experiment [3] is Klebisiella spp. The experiment is described as follows: MIC, Klebisiella spp. It is filed as cell-based.
The subject of experiment [4] is E. coli C291-b1. The experiment in a line: MIC, E. coli C291-b1. In kind it is cell-based.
The subject of experiment [5] is A. baumanii ATCC9955. The experiment is described as follows: MIC, A. baumanii ATCC9955. It is filed as cell-based.
Experiment [6] concerns K. pneumoniae BARB 105. The experiment is described as follows: MIC, K. pneumoniae BARB 105. It is filed as cell-based.
The subject of experiment [7] is Shigella flexneri ATCC12022. The experiment in a line: Bacteriostatic effect. It is filed as cell-based. The procedure, abridged:
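Broth microdilution per CLSI guidelines: LB with 0.2% glucose, exponential-phase cells (OD600 ≈ 0.5), 2% DMSO final. Permeabilizer, where added, was PMBN 25 μg/mL or NAB7061 4 μg/mL. Incubated 24 h at 37 °C with shaking at 250 rpm. Run in triplicate in three separate experiments. MIC is the lowest concentration with no growth.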

Experiment [8] concerns the target H+-ATPase (Escherichia coli, UniProt P0ABB0+P0ABB4). The experiment is described as follows: In vitro ATPase activity, H+-ATPase. It is filed as biochemical. The following applies: read-out: ATPase activity IC50.
The target in experiment [9] is SpuB ATPase (Pseudomonas aeruginosa, UniProt Q9I6J3). The experiment is described as follows: In vitro ATPase activity, SpuB. It is filed as biochemical. The conditions noted are these: read-out: ATPase activity IC50.
Experiment [10] relates to E. coli NR698. The experiment is described as follows: Bacteriostatic effect. It is filed as cell-based. The following applies: Addition None.
In experiment [11] the target is PaSecA (Pseudomonas aeruginosa, UniProt Q9LCT3). The conditions noted are these: read-out: Protein translocation IC50; PaSecA-liposomes; published RB; cited from earlier work.
For experiment [12], the system named is E. coli MC4100. The experiment in a line: Bacteriostatic effect. In kind it is cell-based.
Where [13] appears, read: S. typhimurium SL1344, NAB7061 4 μg/mL.
Setting [14] is: S. typhimurium SL1344, PMBN 25 μg/mL.
[15] abbreviates: Salmonella enterica, TYPHIMURIUM
The mark [16] stands for this setting: P. aeruginosa T15464 (MDR), NAB7061 4 μg/mL.
Where [17] appears, read: P. aeruginosa T15464 (MDR), PMBN 3 μg/mL.
The mark [18] stands for this setting: Pseudomonas aeruginosa, read-out: MIC100.
The mark [19] stands for this setting: Klebisiella spp., Addition None.
[20] abbreviates: Klebisiella spp., NAB7061 4 μg/mL.
The mark [21] stands for this setting: E. coli C291-b1, NAB7061 4 μg/mL.
The mark [22] stands for this setting: A. baumanii ATCC9955, NAB7061 4 μg/mL.
Where [23] appears, read: A. baumanii ATCC9955, PMBN 25 μg/mL.
The mark [24] stands for this setting: Acinetobacter baumannii, ATCC9955.
The mark [25] stands for this setting: K. pneumoniae BARB 105, NAB7061 4 μg/mL.
Where [26] appears, read: K. pneumoniae BARB 105, PMBN 25 μg/mL.
The mark [27] stands for this setting: Klebisiella spp., PMBN 25 μg/mL.

Converted amounts (≈) assume the structure as drawn. Where two headings read alike, the source gives them in different places. Marks after values point to notes of the source that are not given here. Bounds are passed on as bounds.

Sequence of PaSecA (Q9LCT3 whole entry): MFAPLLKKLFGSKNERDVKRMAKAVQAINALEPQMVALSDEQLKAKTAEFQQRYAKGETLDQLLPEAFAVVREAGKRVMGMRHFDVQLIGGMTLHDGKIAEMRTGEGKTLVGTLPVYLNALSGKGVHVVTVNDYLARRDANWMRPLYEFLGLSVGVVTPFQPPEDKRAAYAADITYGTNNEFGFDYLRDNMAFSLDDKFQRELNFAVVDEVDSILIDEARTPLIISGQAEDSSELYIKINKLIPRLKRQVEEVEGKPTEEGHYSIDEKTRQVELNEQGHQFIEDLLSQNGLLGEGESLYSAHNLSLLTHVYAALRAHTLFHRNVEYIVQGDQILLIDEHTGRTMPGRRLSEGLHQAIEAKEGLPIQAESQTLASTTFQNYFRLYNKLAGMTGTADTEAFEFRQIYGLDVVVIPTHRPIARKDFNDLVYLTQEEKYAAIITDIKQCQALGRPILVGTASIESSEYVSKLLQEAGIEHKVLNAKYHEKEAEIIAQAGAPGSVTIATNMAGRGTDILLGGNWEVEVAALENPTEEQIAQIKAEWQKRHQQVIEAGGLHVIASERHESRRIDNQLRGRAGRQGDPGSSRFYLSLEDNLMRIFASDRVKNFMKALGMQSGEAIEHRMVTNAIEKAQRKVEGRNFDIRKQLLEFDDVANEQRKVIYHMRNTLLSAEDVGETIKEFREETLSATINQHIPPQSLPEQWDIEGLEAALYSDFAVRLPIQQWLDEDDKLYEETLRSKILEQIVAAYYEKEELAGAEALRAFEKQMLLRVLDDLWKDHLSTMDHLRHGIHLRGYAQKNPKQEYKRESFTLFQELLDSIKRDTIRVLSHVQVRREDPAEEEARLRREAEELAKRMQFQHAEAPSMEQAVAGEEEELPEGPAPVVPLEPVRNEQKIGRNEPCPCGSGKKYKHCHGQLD
Sequence of H+-ATPase (P0ABB0 whole entry): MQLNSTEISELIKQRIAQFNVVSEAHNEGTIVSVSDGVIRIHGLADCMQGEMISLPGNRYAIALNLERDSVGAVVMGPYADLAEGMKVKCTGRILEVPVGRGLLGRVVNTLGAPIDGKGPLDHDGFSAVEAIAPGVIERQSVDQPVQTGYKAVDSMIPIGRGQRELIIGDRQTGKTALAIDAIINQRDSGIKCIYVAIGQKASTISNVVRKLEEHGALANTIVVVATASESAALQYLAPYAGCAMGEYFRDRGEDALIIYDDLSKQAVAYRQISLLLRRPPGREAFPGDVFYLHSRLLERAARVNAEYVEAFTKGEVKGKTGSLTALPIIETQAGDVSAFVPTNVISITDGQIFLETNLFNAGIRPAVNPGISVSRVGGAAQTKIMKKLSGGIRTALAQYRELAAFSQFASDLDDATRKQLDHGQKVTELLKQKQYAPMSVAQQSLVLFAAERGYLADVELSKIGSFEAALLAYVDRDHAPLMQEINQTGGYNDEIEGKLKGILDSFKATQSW
Sequence of H+-ATPase (P0ABB4 2-460): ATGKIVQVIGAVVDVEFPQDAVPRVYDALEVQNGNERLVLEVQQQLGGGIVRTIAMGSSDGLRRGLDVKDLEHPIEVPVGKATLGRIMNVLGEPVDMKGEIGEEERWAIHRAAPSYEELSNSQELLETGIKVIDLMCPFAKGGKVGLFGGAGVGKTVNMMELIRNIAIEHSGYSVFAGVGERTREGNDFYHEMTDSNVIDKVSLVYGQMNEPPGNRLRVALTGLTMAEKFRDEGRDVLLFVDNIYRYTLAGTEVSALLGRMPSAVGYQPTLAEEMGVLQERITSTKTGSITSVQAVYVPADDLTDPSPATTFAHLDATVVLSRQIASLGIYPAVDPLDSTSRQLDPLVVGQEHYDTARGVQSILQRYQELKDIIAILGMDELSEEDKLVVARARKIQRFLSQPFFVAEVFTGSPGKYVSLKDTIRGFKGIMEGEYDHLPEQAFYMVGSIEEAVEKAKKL
Sequence of H+-ATPase (P0ABA6 whole entry, further chain): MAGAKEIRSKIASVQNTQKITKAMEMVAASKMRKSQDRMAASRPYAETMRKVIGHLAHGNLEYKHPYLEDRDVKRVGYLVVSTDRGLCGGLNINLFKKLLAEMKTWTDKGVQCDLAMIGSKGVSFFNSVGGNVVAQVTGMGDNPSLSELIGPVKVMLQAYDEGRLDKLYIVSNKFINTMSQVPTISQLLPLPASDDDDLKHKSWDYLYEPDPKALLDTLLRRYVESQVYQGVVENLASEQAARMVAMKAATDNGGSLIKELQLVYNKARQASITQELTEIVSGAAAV

For `CC1(C)S[C@@H]2[C@H](NC(=O)C(C(=O)O)c3ccccc3)C(=O)N2[C@H]1C(=O)O` (stereo partly shown) [Carbenicillin], the MIC in experiment [1] (setting [13]) is >500 µg/mL; in [1] (setting [14]) it was >500 µg/mL; in [1] (setting [15]), > 500 µg/mL; in experiment [2] (setting [16]), >1,000 μg/mL; in experiment [2] (setting [17]) it was >1,000 μg/mL; in experiment [2] (Pseudomonas aeruginosa), > 1000 µg/mL. The MIC in experiment [2] (setting [18]) was > 1000 µg/mL; in experiment [3], > 1250 µg/mL; in experiment [3] (setting [19]), >1,250 μg/mL; in [3] (setting [20]), >1,250 μg/mL; in experiment [4] (setting [21]) it was >1,000 μg/mL; in experiment [4] (E. coli C291-b1, PMBN 25 μg/mL), >1,000 μg/mL. Further, the MIC in experiment [4] (Escherichia coli, C291B1) was > 1000 µg/mL; in experiment [5] (setting [22]), >1,000 μg/mL; in experiment [5] (setting [23]), >1,000 μg/mL; in experiment [5] (setting [24]), > 1000 µg/mL; in experiment [6] (setting [25]), >1,000 μg/mL; in [6] (setting [26]), >1,000 μg/mL. For the same compound, the MIC in experiment [6] (Klebsiella pneumoniae, BARB105) is > 1000 µg/mL.
With `O=C1OC2(c3cc(I)c(O)c(I)c3Oc3c2cc(I)c(O)c3I)c2c(Cl)c(Cl)c(Cl)c(Cl)c21` [RB, Rose Bengal], the MIC was >1,272 ^* μg/mL in experiment [1] (S. typhimurium SL1344, Addition None); 254 µg/mL (≈ 261 µM) in experiment [1] (setting [13]); 17 µg/mL (≈ 17.5 µM) in experiment [1] (setting [14]); >1,272 ^* μg/mL in [2] (P. aeruginosa T15464 (MDR), Addition None); 3.2 µg/mL (≈ 3.29 µM) in experiment [2] (setting [16]); 0.4 µg/mL (≈ 0.411 µM) in experiment [2] (setting [17]). In addition, the MIC in experiment [3] (setting [19]) was >1,272 ^* μg/mL; in experiment [3] (setting [20]), >254 ^* μg/mL; in experiment [3] (setting [27]), >254 ^* μg/mL; in [4] (E. coli C291-b1, Addition None), >1,272 ^* μg/mL; in [4] (setting [21]) it was >254 ^* μg/mL; in [4] (E. coli C291-b1, PMBN 25 μg/mL) it was 3.2 µg/mL (≈ 3.29 µM). For the same compound, the MIC in experiment [7] (Shigella flexneri ATCC12022, NAB7061 4 μg/mL) is 1.6 µg/mL (≈ 1.64 µM); in [7] (Shigella flexneri ATCC12022, PMBN 25 μg/mL), 7.5 µg/mL (≈ 7.7 µM); in [5] (A. baumanii ATCC9955, Addition None) it was >1,272 ^* μg/mL; in experiment [5] (setting [22]), 127.2 µg/mL (≈ 131 µM); in [5] (setting [23]), 80.6 µg/mL (≈ 82.8 µM); in experiment [6] (K. pneumoniae BARB 105, Addition None), >1,272 ^* μg/mL. In addition, the MIC in experiment [6] (setting [25]) is >254 ^* μg/mL; in [6] (setting [26]), 25.4 µg/mL (≈ 26.1 µM); in experiment [10], 4.5 µg/mL (≈ 4.62 µM); in experiment [12] (E. coli MC4100, Addition None) it was >1,272 ^* μg/mL; in experiment [12] (E. coli MC4100, NAB7061 4 μg/mL), 2.0 µg/mL (≈ 2.05 µM); in experiment [12] (E. coli MC4100, PMBN 25 μg/mL), 15.9 µg/mL (≈ 16.3 µM). Moreover, the figures for the IC50 in experiment [8], in experiment [9] and in experiment [11] were 60 µM, > 200 µM and 1 µM, respectively.
For `CN[C@H](CC(C)C)C(=O)N[C@H]1C(=O)N[C@@H](CC(N)=O)C(=O)N[C@H]2C(=O)N[C@H]3C(=O)N[C@H](C(=O)N[C@H](C(=O)O)c4cc(O)cc(O)c4-c4cc3ccc4O)[C@H](O)c3ccc(c(Cl)c3)Oc3cc2cc(c3O[C@@H]2O[C@H](CO)[C@@H](O)[C@H](O)[C@H]2O[C@H]2C[C@](C)(N)[C@H](O)[C@H](C)O2)Oc2ccc(cc2Cl)[C@H]1O` [Vancomycin], the MIC in experiment [1] (setting [13]) was >250 µg/mL; in experiment [1] (setting [15]) it was > 250 µg/mL; in [2] (Pseudomonas aeruginosa, P. aeruginosa T15464 (MDR), Addition None), > 1000 µg/mL; in experiment [2] (Pseudomonas aeruginosa, P. aeruginosa T15464 (MDR), NAB7061 4 μg/mL) it was > 1000 µg/mL; in experiment [2] (Pseudomonas aeruginosa, P. aeruginosa T15464 (MDR), PMBN 3 μg/mL) it was 31 µg/mL (≈ 21.4 µM); in experiment [2] (Pseudomonas aeruginosa, read-out: MIC100, clinical MDR P. aeruginosa strain T15464), > 1000 µg/mL. The MIC in experiment [3] (setting [19]) was 1000 µg/mL (≈ 690 µM); in experiment [3] (setting [20]) it was 250 µg/mL (≈ 173 µM); in experiment [3] (setting [27]), 250 µg/mL (≈ 173 µM); in experiment [4] (Escherichia coli, C291B1, E. coli C291-b1, Addition None) it was > 250 µg/mL; in experiment [4] (Escherichia coli, C291B1, E. coli C291-b1, NAB7061 4 μg/mL), 125 µg/mL (≈ 86.3 µM); in [4] (Escherichia coli, C291B1, E. coli C291-b1, PMBN 25 μg/mL), 31 µg/mL (≈ 21.4 µM). For the same compound, the MIC was > 250 µg/mL in [7] (Shigella flexneri, ATCC12022, Shigella flexneri ATCC12022, Addition None); 250 µg/mL (≈ 173 µM) in experiment [7] (Shigella flexneri, ATCC12022, Shigella flexneri ATCC12022, NAB7061 4 μg/mL); 62.5 µg/mL (≈ 43.1 µM) in experiment [7] (Shigella flexneri, ATCC12022, Shigella flexneri ATCC12022, PMBN 25 μg/mL); 250 µg/mL (≈ 173 µM) in [5] (setting [22]); 250 µg/mL (≈ 173 µM) in [5] (setting [23]); 250 µg/mL (≈ 173 µM) in experiment [5] (setting [24]). Further, the MIC was > 1000 µg/mL in [6] (Klebsiella pneumoniae, BARB105, K. pneumoniae BARB 105, Addition None); 1000 µg/mL (≈ 690 µM) in experiment [6] (Klebsiella pneumoniae, BARB105, K. pneumoniae BARB 105, NAB7061 4 μg/mL); 500 µg/mL (≈ 345 µM) in experiment [6] (Klebsiella pneumoniae, BARB105, K. pneumoniae BARB 105, PMBN 25 μg/mL); 250 µg/mL (≈ 173 µM) in experiment [12] (Escherichia coli, MC4100, E. coli MC4100, Addition None); 31.3 µg/mL (≈ 21.6 µM) in [12] (Escherichia coli, MC4100, E. coli MC4100, PMBN 25 μg/mL).
As for `CC[C@H]1OC(=O)[C@H](C)[C@@H](O[C@H]2C[C@@](C)(OC)[C@@H](O)[C@H](C)O2)[C@H](C)[C@@H](O[C@@H]2O[C@H](C)C[C@H](N(C)C)[C@H]2O)[C@](C)(O)C[C@@H](C)C(=O)[C@H](C)[C@@H](O)[C@]1(C)O` [erythromycin], the MIC in experiment [2] (setting [18]) was > 1000 µg/mL.

Values taken from PMC5189635 (ChemMedChem, 2016).
